Structures are written as SMILES. ≈ marks a conversion by molar mass, not a printed value.

A short description of data set [1]: Half life in mouse at 2 mg/kg, iv. Type of data set: ADME, organism-based. To be noted: in vivo. The gist of the method: (§1)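 Mice received a single intravenous dose of 2 mg/kg or an oral dose of 10 mg/kg. Drug concentrations were measured in plasma, with sampling that extended to 24 h, and the pharmacokinetic parameters were derived from the plasma concentration–time profiles.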

Data set [2] concerns Mycobacterium tuberculosis. The experiment in a line: Antimycobacterial activity against GFP expressing Mycobacterium tuberculosis H37Rv infected in mouse RAW264.7 cells assessed as reduction in bacterial replication after 5 days by confocal microscopic method. Type of data set: functional. Conditions: 120 h. In short, it runs like this: (§2)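 H37Rv expressing GFP, grown either in liquid broth (extracellular) or inside macrophages (intracellular). The value is MIC80, the lowest concentration that inhibits growth by 80%, averaged from two independent measurements.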

Data set [3] can be described thus: Cmax in mouse at 10 mg/kg, po. Type of data set: ADME, organism-based. On the set-up: dose 10 mg/kg, route oral. To be noted: in vivo. The gist of the method: as §1
Data set [4] is described as follows: Half life in mouse at 10 mg/kg, po. Type of data set: ADME, organism-based. Conditions: in vivo. In short, it runs like this:
as §1

A short description of data set [5]: Oral bioavailability in mouse at 10 mg/kg. It counts as ADME, organism-based. Conditions: in vivo. In short, it runs like this: as §1
The nature of data set [6]: Clearance in mouse at 2 mg/kg, iv. Type of data set: ADME, organism-based. Conditions: in vivo. The gist of the method: as §1
Data set [7] has as its system Mycobacterium tuberculosis. The experiment in a line: Antimycobacterial activity against GFP expressing Mycobacterium tuberculosis H37Rv assessed as reduction in bacterial replication in culture broth medium. It counts as functional. The gist of the method: as §2
Data set [8] is described as follows: AUC (0 to infinity) in mouse at 10 mg/kg, po. It counts as ADME, organism-based. More on the design: dose 10 mg/kg, route oral, time infinity. Conditions: in vivo. In short, it runs like this: as §1
A short description of data set [9]: Half life in rat liver microsomes. Type of data set: ADME, microsome.
The nature of data set [10]: Volume of distribution at steady state in mouse at 2 mg/kg, iv. To be noted: in vivo, read-out: Vdss. It counts as ADME, organism-based. In short, it runs like this:
as §1

Data set [11] is described as follows: Half life in human liver microsomes. Type of data set: ADME, microsome.
Data set [12] is described as follows: Tmax in mouse at 10 mg/kg, po. Type of data set: ADME, organism-based. To be noted: in vivo. The gist of the method: as §1

Turning to `CCc1nc2cc(Cl)ccn2c1C(=O)NCc1ccc2oc(-c3ccc(OC(F)(F)F)cc3)nc2c1`, the half-life is 1080 min in data set [1], 36.3 h in data set [4], over 120 min in [9] and over 120 min in data set [11]. In addition, the MIC80 in data set [2] is under 0.001 µM; in [7] it was 0.009 µM (≈ 0.00463 µg/mL). For the same molecule, in data set [3], the Cmax was found to be 5560 ng/mL. The molecule also returned a bioavailability in data set [5] of 40.1%. The molecule further registered a clearance in data set [6] of 0.6 mL/min/kg. Besides, the total exposure AUC(0-inf) in data set [8] amounted to 116 µg·h/mL. The Vd in data set [10] amounted to 1.2 L/kg. For the same molecule, the Tmax in [12] was 60 min.
For `CCc1nc2cc(Cl)ccn2c1C(=O)NCc1ccc2oc(CN3CCOCC3)nc2c1`, the values for the MIC80 in data set [2] and in data set [7] were 6.67 µM (≈ 3.03 µg/mL) and 13.7 µM (≈ 6.22 µg/mL), respectively. For the same molecule, the half-life in data set [9] stood at 18.9 min; in [11], 23.2 min.
As for `CCc1nc2ccc(Cl)cn2c1C(=O)NCc1ccc2c(c1)OCO2`, the MIC80 turned out to be 0.009 µM (≈ 0.00322 µg/mL) in data set [2] and 0.082 µM (≈ 0.0293 µg/mL) in data set [7]. Moreover, the results for the half-life in data set [9] and in [11] were 2.1 min and 7.4 min, respectively.
Turning to `CCc1nc2cc(Cl)ccn2c1C(=O)NCc1ccc2oc(C)nc2c1`, the values for the MIC80 in data set [2] and in data set [7] were 0.74 µM (≈ 0.273 µg/mL) and 1.53 µM (≈ 0.564 µg/mL), respectively. Further, the half-life in data set [9] is 10.3 min; in data set [11], over 120 min.
For `CCc1nc2ccc(Cl)cn2c1C(=O)NCc1ccc2oc(-c3ccc(F)cc3)nc2c1`, the MIC80 in data set [2] stood at 0.003 µM (≈ 0.00135 µg/mL); in data set [7], 0.009 µM (≈ 0.00404 µg/mL). Moreover, the results for the half-life in data set [9] and in [11] were 54.3 min and 25.6 min, respectively.
On the same counts, the results for `CCc1nc2ccc(Cl)cn2c1C(=O)NCc1ccc2oc(-c3ccc(OC(F)(F)F)cc3)nc2c1` are 0.009 µM (≈ 0.00463 µg/mL), 0.027 µM (≈ 0.0139 µg/mL), over 120 min and over 120 min.
As for `CCc1nc2ccc(Cl)cn2c1C(=O)NCc1ccc2oc(C3CCCCC3)nc2c1`, the MIC80 in data set [2] and in [7] was 0.082 µM (≈ 0.0358 µg/mL) in each case. Besides, the half-life in data set [9] was determined as 5.2 min; in data set [11] it was 17 min.
For `CCc1nc2cc(Cl)ccn2c1C(=O)NCc1ccc2oc(C3CCCCC3)nc2c1`, the MIC80 in [2] and in data set [7] was 0.082 µM (≈ 0.0358 µg/mL) throughout. For the same molecule, the figures for the half-life in data set [9] and in [11] were 9.5 min and 10.2 min, respectively.
On to `CCc1nc2ccc(Cl)cn2c1C(=O)NCc1ccc(N2CCC(c3ccc(OC(F)(F)F)cc3)CC2)cc1` [TELACEBEC], for which the MIC80 was found to be 0.001 µM (≈ 0.000557 µg/mL) in data set [2] and 0.004 µM (≈ 0.00223 µg/mL) in [7].
As for `CCc1nc2cc(Cl)ccn2c1C(=O)NCc1ccc2ccccc2c1`, the MIC80 in [2] was determined as 1 µM (≈ 0.364 µg/mL); in data set [7] it was 0.12 µM (≈ 0.0437 µg/mL). The half-life in [9] was determined as 6.3 min; in [11], 23.7 min.
On the same counts, the results for `CCc1nc2ccc(Cl)cn2c1C(=O)NCc1ccc2oc(CN3CCOCC3)nc2c1` are 2.22 µM (≈ 1.01 µg/mL), 2.67 µM (≈ 1.21 µg/mL), 14.1 min and 17 min.
The like results for `CCc1nc2ccc(Cl)cn2c1C(=O)NCc1ccc2ccccc2c1` were, in that order, 0.062 µM (≈ 0.0226 µg/mL), 0.031 µM (≈ 0.0113 µg/mL), 3.1 min and 6.9 min.
With `NNC(=O)c1ccncc1` [ISONIAZID], the MIC80 in [2] came to 0.2 µM (≈ 0.0274 µg/mL); in data set [7] it was 0.49 µM (≈ 0.0672 µg/mL).
In the case of `CCc1nc2ccc(Cl)cn2c1C(=O)NCc1ccc2oc(C)nc2c1`, the MIC80 in data set [2] stood at 0.082 µM (≈ 0.0302 µg/mL); in [7], 0.2 µM (≈ 0.0738 µg/mL). Besides, the half-life came out at 5.8 min in [9] and 32.2 min in [11].
On the same counts, the results for `CCc1nc2cc(Cl)ccn2c1C(=O)NCc1ccc2oc(-c3ccc(F)cc3)nc2c1` are 0.74 µM (≈ 0.332 µg/mL), 0.082 µM (≈ 0.0368 µg/mL), over 120 min and 103 min.

(Values after ChEMBL document CHEMBL4138109, “Synthesis and structure-activity relationships of novel fused ring analogues of Q203 as antitubercular agents” (Eur J Med Chem, 2017).)
